≈ marks a conversion by molar mass, not a printed value. Calls of active or inactive are those of the source. The rule behind the calls is not given here.
Legend:
[1] = Aqueous kinetic solubility of compound in PBS at pH 7.4 incubated for 24 hrs by Chemiluminescent nitrogen determination assay; format: physicochemical; conditions: for Kinetic_solubility: buffer, pH 7.4, 24 h; for solubility kinetic at 24 h: PBS, pH 7.4, read-out: Kinetic_solubility
[2] = test system: RM-82; assay: (§1) Antiproliferative activity against human RM-82 cells assessed as inhibition of cell proliferation at 1 uM incubated for 5 days by WST-1 assay; format: functional; conditions: time 5.0 day
[3] = test system: STA-ET-1; assay: (§2) Antiproliferative activity against human STA-ET-1 cells assessed as inhibition of cell proliferation at 1 uM incubated for 5 days by WST-1 assay; format: functional; conditions: time 5.0 day
How it was run: (§3)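 Ewing sarcoma cell lines were exposed to a single 1 μM concentration for 5 days. Viability was reported as percent viability, as part of a preliminary single-dose screen.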

[4] = test system: STA-ET-10; assay: (§4) Antiproliferative activity against human STA-ET-10 cells assessed as inhibition of cell proliferation at 1 uM incubated for 5 days by WST-1 assay; format: functional; conditions: time 5.0 day; how it was run: as §3
[5] = Antiproliferative activity against human MUG-Chor1 cells assessed as inhibition of cell proliferation at 1 uM incubated for 5 days by WST-1 assay; format: functional; parameters: scale not given: the % may be the effect or the level left; conditions: time 5 day
[6] = test system: L-363; assay: Antiproliferative activity against bortezomib-resistant human L-363 cells assessed as inhibition of cell proliferation at 1 uM incubated for 5 days by WST-1 assay; format: functional; parameters: scale not given: the % may be the effect or the level left; conditions: time 5 day
[7] = test system: AMO1; assay: Antiproliferative activity against human AMO1 cells assessed as inhibition of cell proliferation at 1 uM incubated for 5 days by WST-1 assay; format: functional; parameters: scale not given: the % may be the effect or the level left; conditions: time 5 day
[8] = test system: L-363; assay: Antiproliferative activity against carfilzomib-resistant human L-363 cells assessed as inhibition of cell proliferation at 1 uM incubated for 5 days by WST-1 assay; format: functional; parameters: scale not given: the % may be the effect or the level left; conditions: time 5 day
[9] = test system: L-363; assay: Antiproliferative activity against human L-363 cells assessed as inhibition of cell proliferation at 1 uM incubated for 5 days by WST-1 assay; format: functional; parameters: scale not given: the % may be the effect or the level left; conditions: time 5 day
[10] = test system: AMO1; assay: Antiproliferative activity against pomalidomide resistant human AMO1 cells assessed as inhibition of cell proliferation at 1 uM incubated for 5 days by WST-1 assay; format: functional; parameters: scale not given: the % may be the effect or the level left; conditions: time 5 day
[11] = target: T1, Casein kinase II subunit alpha' (Homo sapiens, UniProt P19784); assay: Inhibition of wild type human CK2alpha' in presence of ATP by radiometric kinase assay
T1 sequence (P19784 whole entry): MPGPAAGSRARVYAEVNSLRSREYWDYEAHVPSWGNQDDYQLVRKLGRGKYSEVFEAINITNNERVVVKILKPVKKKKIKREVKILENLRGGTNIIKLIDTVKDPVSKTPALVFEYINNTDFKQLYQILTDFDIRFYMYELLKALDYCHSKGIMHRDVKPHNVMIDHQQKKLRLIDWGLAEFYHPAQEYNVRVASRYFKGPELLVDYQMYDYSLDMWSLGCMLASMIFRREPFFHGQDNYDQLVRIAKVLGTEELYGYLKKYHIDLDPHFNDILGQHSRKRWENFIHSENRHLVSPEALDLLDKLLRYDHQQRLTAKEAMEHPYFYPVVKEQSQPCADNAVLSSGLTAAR

[12] = target: T2, Casein kinase II subunit alpha (Homo sapiens, UniProt P68400); assay: Inhibition of wild type human CK2alpha in presence of ATP by radiometric kinase assay
T2 sequence (P68400 whole entry, the tested form may be a part): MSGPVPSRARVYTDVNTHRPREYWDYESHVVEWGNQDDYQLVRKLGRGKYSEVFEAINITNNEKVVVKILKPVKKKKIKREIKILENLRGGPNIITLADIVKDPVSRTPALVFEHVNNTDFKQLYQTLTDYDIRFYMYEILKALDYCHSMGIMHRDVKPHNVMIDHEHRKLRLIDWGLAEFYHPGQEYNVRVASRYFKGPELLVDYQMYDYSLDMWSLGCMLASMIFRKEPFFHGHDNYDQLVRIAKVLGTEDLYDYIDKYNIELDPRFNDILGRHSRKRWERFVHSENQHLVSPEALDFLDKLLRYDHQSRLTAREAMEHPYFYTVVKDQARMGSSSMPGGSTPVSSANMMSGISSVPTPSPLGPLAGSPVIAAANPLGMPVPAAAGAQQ

[13] = target: T2, Casein kinase II subunit alpha; assay: Inhibition of C-terminal Nano-Luc fused human CK2alpha expressed in HEK293 cells using NanoBRET NanoGlo substrate in presence of tracer K10 by NanoBRET assay; format: cell-based
[14] = target: Phosphatidylinositol 4-phosphate 5-kinase type-1 gamma (Homo sapiens) (UniProt O60331); assay: Inhibition of wild type human PIP5K1C at 1 uM by DiscoverX scanMAX assay relative to control; values are per cent of control
Phosphatidylinositol 4-phosphate 5-kinase type-1 gamma (Homo sapiens), sequence (O60331 whole entry, the tested form may be a part): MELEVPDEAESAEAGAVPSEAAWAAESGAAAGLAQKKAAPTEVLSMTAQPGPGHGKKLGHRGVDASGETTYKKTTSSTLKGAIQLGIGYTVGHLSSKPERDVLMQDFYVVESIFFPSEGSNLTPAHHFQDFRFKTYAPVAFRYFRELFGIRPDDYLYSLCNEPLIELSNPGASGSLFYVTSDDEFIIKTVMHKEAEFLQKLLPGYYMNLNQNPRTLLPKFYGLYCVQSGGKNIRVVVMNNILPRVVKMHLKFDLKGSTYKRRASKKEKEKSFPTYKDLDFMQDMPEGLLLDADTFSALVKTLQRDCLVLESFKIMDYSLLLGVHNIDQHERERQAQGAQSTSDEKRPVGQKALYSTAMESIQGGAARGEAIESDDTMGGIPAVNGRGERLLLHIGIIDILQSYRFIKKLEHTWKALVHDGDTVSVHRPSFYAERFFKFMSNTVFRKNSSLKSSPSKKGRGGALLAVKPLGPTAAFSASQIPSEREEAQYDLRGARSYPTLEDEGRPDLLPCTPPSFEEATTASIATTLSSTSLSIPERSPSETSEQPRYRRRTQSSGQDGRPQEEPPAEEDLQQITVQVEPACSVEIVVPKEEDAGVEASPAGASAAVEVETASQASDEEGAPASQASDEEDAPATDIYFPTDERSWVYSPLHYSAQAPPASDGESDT

[15] = target: T1, Casein kinase II subunit alpha'; assay: Inhibition of C-terminal Nano-Luc fused human CK2alpha' expressed in HEK293 cells using NanoBRET NanoGlo substrate in presence of tracer K5 by NanoBRET assay; format: cell-based
[16] = target: Death-associated protein kinase 2 (Homo sapiens, UniProt Q9UIK4); assay: Inhibition of wild type human DAPK2 in presence of ATP by radiometric kinase assay
Death-associated protein kinase 2, sequence (Q9UIK4 whole entry): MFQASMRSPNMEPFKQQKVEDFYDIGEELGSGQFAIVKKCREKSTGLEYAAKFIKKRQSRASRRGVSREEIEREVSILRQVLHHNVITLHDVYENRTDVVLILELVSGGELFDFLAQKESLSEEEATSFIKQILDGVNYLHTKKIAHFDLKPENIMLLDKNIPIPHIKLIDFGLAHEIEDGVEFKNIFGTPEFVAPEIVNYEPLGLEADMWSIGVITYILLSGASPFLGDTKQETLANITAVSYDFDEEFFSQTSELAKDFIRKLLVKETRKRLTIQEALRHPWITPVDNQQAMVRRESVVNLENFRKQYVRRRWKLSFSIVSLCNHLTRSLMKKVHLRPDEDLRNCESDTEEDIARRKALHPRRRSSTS

[17] = Permeability of compound incubated for 5 hrs by PAMPA based CLND assay; format: ADME
[18] = target: T3, Homeodomain-interacting protein kinase 2 (Homo sapiens, UniProt Q9H2X6); assay: Inhibition of wild type human HIPK2 at 1 uM by DiscoverX scanMAX assay relative to control; values are per cent of control
Target sequence in this assay (Q9H2X6 whole entry, looked up): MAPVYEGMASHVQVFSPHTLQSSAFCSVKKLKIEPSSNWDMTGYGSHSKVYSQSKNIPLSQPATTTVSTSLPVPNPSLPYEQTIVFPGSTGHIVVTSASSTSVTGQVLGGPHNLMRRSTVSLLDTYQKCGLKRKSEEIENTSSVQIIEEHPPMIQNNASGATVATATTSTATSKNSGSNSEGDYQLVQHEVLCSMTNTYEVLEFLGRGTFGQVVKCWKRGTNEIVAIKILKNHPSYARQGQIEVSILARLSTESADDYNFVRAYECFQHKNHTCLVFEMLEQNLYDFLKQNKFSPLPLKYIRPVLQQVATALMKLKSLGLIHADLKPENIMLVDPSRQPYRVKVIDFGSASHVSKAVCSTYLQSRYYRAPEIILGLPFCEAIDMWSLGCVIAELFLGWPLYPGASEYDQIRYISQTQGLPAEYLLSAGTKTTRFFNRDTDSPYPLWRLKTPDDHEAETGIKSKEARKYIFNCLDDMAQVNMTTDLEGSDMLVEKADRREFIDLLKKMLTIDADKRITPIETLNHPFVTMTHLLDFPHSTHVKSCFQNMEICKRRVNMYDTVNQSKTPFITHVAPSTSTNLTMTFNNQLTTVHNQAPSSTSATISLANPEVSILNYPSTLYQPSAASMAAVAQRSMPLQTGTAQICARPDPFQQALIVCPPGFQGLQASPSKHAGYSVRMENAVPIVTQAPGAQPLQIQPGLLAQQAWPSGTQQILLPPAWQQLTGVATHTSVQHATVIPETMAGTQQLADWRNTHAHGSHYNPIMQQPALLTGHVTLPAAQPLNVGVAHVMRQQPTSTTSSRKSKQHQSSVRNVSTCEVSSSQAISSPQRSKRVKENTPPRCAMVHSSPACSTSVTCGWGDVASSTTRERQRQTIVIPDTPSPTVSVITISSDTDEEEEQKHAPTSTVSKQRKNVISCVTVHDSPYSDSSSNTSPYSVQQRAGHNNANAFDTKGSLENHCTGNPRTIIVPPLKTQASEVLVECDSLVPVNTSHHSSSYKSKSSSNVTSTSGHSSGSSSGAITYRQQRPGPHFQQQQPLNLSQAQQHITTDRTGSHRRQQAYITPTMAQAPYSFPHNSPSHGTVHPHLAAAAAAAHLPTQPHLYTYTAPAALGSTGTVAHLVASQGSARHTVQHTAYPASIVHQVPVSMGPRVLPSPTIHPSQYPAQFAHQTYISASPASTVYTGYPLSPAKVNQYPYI

[19] = target: T3, Homeodomain-interacting protein kinase 2; assay: Inhibition of wild type human HIPK2 in presence of ATP by radiometric kinase assay
Target sequence in this assay (Q9H2X6 whole entry): as the sequence (Q9H2X6 whole entry, looked up) above

[20] = test system: MDA-MB-231; assay: Anticancer activity against human MDA-MB-231 cells assessed as cell growth inhibition at 2 to 10 uM incubated for 24 to 72 hrs by WST-1 assay; conditions: dose 2-10 µM, time lower […], time upper 72.0 hrs
[21] = as §1; format: functional; parameters: scale not given: the % may be the effect or the level left; conditions: time 5 day
[22] = as §2; format: functional; parameters: scale not given: the % may be the effect or the level left; conditions: time 5 day; how it was run: as §3
[23] = as §4; format: functional; parameters: scale not given: the % may be the effect or the level left; conditions: time 5 day; how it was run: as §3

Molecule `O=C(O)c1ccc2c(c1)nc(Nc1ccc3ccccc3c1)c1ncncc12` has a Kinetic_solubility [1] of 54.3 µM.

Molecule `COc1cccc(Nc2nc3cc(C(=O)O)ccc3c3cnccc23)c1` has a solubility kinetic at 24 h [1] of 190 µM (≈ 65.8 µg/mL).

Work on `O=C(O)c1ccc2c(c1)nc(NCCc1cccc(Cl)c1)c1ccncc12` yielded a solubility kinetic at 24 h [1] of 184 µM (≈ 69.5 µg/mL).

With `O=C(O)c1ccc2c(c1)nc(NCCc1cccc(Cl)c1)c1ncncc12` the Kinetic_solubility [1] was 109.1 µM.

In the case of `N#Cc1cccc(Nc2nc3cc(C(=O)O)ccc3c3cncnc23)c1`, the Kinetic_solubility [1] is reported as 66.7 µM, the Activity [2] is reported as “inactive” and the Activity [3] is reported as “inactive”. For the same molecule, the Activity [4] was “inactive”.

Molecule `O=C(O)c1ccc2c(c1)nc(NCCc1cccc(F)c1)c1ncncc12` has a Kinetic_solubility [1] of 147 µM.

In the case of `O=C(O)c1ccc2c(c1)nc(NCCc1ccccc1)c1ncncc12`, the Kinetic_solubility [1] is reported as 146.4 µM.

Molecule `O=C(O)c1ccc2c(c1)nc(Nc1ccc(F)c(Cl)c1)c1ncncc12` has a Kinetic_solubility [1] of 49.1 µM.

Work on `O=C(O)c1ccc2c(c1)nc(NCCc1ccccc1)c1ccncc12` yielded a solubility kinetic at 24 h [1] of 171 µM (≈ 58.9 µg/mL).

For `CCC(=O)Nc1cc(Nc2cc(NC3CC3)n3ncc(C#N)c3n2)ccc1C`, the Activity [5] was 55%, the Activity [3] was “inactive” and the Activity [6] was 9%. The Activity [7] was 9%, the Activity [8] was 9% and the Activity [9] was 9%. The Activity [10] was 9% and the Activity [4] was “inactive”.

Molecule `O=C(O)c1ccc2c(c1)nc(Nc1ccccc1Cl)c1ncncc12` has a Kinetic_solubility [1] of 121.8 µM.

In the case of `O=C(O)c1ccc2c(c1)nc(Nc1cccc(F)c1)c1ccncc12`, the solubility kinetic at 24 h [1] is reported as 237 µM (≈ 78.9 µg/mL).

Work on `O=C(O)c1ccc2c(c1)nc(NCc1ccccc1)c1ncccc12` yielded an IC50 [11] of over 10 µM, an IC50 [12] of over 10 µM and an IC50 [13] of over 10 µM. The residual activity [14] was 15% and the IC50 [15] was over 10 µM.

`O=C(O)c1ccc2c(c1)nc(NCc1ccccc1)c1ccncc12` showed a solubility kinetic at 24 h [1] of 202 µM (≈ 66.7 µg/mL).

With `O=C(O)c1ccc2c(c1)nc(Nc1ccccc1)c1ncncc12` the solubility kinetic at 24 h [1] was 168 µM (≈ 53.2 µg/mL).

`O=C(O)c1ccc2c(c1)nc(Nc1ccc(F)c(Cl)c1)c1ccncc12` gave a Kinetic_solubility [1] of 148.4 µM.

`O=C(O)c1ccc2c(c1)nc(Nc1cccc(F)c1)c1ncncc12` showed a solubility kinetic at 24 h [1] of 192 µM (≈ 64.2 µg/mL).

With `O=C(O)c1ccc2c(c1)nc(Nc1ccc(Cl)cc1)c1ncncc12` the solubility kinetic at 24 h [1] was 209 µM (≈ 73.3 µg/mL).

`O=C(O)c1ccc2c(c1)nc(Nc1ccc(Cl)cc1)c1ccncc12` gave a Kinetic_solubility [1] of 25.3 µM.

With `COc1cccc(CCNc2nc3cc(C(=O)O)ccc3c3cncnc23)c1` the solubility kinetic at 24 h [1] was 152 µM (≈ 56.8 µg/mL).

With `O=C(O)c1ccc2c(c1)nc(Nc1ccccc1)c1ccncc12` the solubility kinetic at 24 h [1] was 184 µM (≈ 58.1 µg/mL).

For `O=C(O)c1ccc2c(c1)nc(NCc1ccccc1)c1ncncc12`, the solubility kinetic at 24 h [1] was 211 µM (≈ 69.6 µg/mL), the IC50 [16] was 1.5 µM and the Activity [2] was “inactive”. For the same molecule, the Activity [3] was “inactive”, the Activity [7] was 44% and the Activity [9] was 36%. For the same molecule, the permeability [17] was “Permeable”, the residual activity [18] was 30% and the Activity [4] was “inactive”. The IC50 [19] was 0.6 µM.

For `O=C(O)c1ccc2c(c1)nc(NCCc1cccc(F)c1)c1ccncc12`, the solubility kinetic at 24 h [1] was 188 µM (≈ 67.8 µg/mL).

In the case of `N#Cc1cccc(Nc2nc3cc(C(=O)O)ccc3c3cnccc23)c1`, the Kinetic_solubility [1] is reported as 131.7 µM, the Activity [2] is reported as “inactive” and the Activity [3] is reported as “inactive”. For the same molecule, the Activity [4] was “inactive”.

In the case of `O=C(O)c1ccc2c(c1)nc(Nc1cccc(Cl)c1)c1ccncc12` [SILMITASERTIB], the Kinetic_solubility [1] is reported as 277.1 µM, the Activity [20] is reported as “Active” and the Activity [21] is reported as 63%. For the same molecule, the Activity [22] was 21%, the permeability [17] was “Permeable” and the Activity [23] was 63%.

With `O=C(O)c1ccc2c(c1)nc(Nc1ccc3ccccc3c1)c1ccncc12` the Kinetic_solubility [1] was 32.8 µM.

`COc1cccc(CCNc2nc3cc(C(=O)O)ccc3c3cnccc23)c1` showed a solubility kinetic at 24 h [1] of 180 µM (≈ 67.4 µg/mL).
